In ChEMBL document CHEMBL1153229, “The first synthetic agonists of FFA2: Discovery and SAR of phenylacetamides as allosteric modulators” (Bioorg Med Chem Lett, 2010):

Tests used:
[1] = molecular target: T1, Free fatty acid receptor 2 (Homo sapiens, UniProt O15552); assay: Agonist activity at human FFA2 receptor expressed in CHO cells assessed as inhibition of forskolin-induced cAMP production; format: functional, cell-based
T1 sequence (O15552 whole entry): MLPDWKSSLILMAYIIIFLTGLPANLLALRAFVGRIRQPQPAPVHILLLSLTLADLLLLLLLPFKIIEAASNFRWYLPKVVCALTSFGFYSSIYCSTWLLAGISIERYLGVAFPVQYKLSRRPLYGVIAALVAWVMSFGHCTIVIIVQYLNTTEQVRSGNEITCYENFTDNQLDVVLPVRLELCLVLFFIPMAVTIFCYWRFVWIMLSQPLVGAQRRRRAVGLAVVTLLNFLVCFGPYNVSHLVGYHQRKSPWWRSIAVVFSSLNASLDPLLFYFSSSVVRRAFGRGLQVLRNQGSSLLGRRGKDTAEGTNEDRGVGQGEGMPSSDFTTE
Procedure, shortened: (§1)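 Suspended cells, 10,000 per well, in Hank's balanced salt solution with 25 mM HEPES and 0.01% (w/v) BSA. Stimulated with forskolin (5 μM final) plus serially diluted test ligands, room temperature for 30 min. Antibody and lysis reagents then added, followed by overnight dark incubation with detection solution. Luminescence read (RLU). Efficacy expressed relative to acetate. Means of four experiments.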

[2] = molecular target: T2, Free fatty acid receptor 2 (Homo sapiens) (UniProt O15552); assay: Agonist activity at human FFA2 receptor expressed in CHO cells assessed as inhibition of forskolin-induced cAMP production relative to acetate; format: functional, cell-based; procedure, shortened: as §1
T2 sequence (whole entry): T1 sequence (O15552 whole entry)

| SMILES | IC50 [1] | Efficacy [2] |
| --- | --- | --- |
| CC(C)[C@H](CNc1nccs1)c1ccc(Cl)cc1 | > 100 µM | < 30% |
| CC(C)[C@@H](C(=O)Nc1nccs1)c1ccc(Cl)cc1 | > 100 µM | < 30% |
| CC(=O)O [ACETIC ACID] | 120 µM | 100% |
| CC(C)[C@H](NC(=O)c1nccs1)c1ccc(Cl)cc1 | > 100 µM | < 30% |
| CC(C)[C@H](C(=O)Nc1nncs1)c1ccc(Cl)cc1 | 12 µM | 115% |
| CC(C)[C@H](C(=O)NC1=NC(=O)CS1)c1ccc(Cl)cc1 | 20 µM | 96% |
| CC(C)[C@H](C(=O)Nc1nc(C(C)(C)C)cs1)c1ccc(Cl)cc1 | 7.9 µM | 45% |
| CO/C(=N\c1nccs1)[C@H](c1ccc(Cl)cc1)C(C)C | > 100 µM | < 30% |
| O=C(Nc1ncc(F)s1)C1(c2ccc(Cl)cc2)CCC1 | 1.5 µM | 89% |
| Cc1csc(NC(=O)[C@H](c2ccc(Cl)cc2)C(C)C)n1 | 1.4 µM | 87% |
| Cc1nc(NC(=O)[C@H](c2ccc(Cl)cc2)C(C)C)sc1C | 1.8 µM | 97% |
| CC(C)C(C(=O)Nc1nccs1)c1ccc(Cl)cc1 (racemic) | 0.8 µM | 98% |
| CC(C)[C@H](C(=O)Nc1nc2cc(Cl)ccc2o1)c1ccc(Cl)cc1 | 4.3 µM | 88% |
| O=C(Nc1nccs1)C(c1ccc(Cl)cc1)c1ccc(Cl)cc1 | > 100 µM | < 30% |
| CC(C)[C@H](C(=O)Nc1cccnn1)c1ccc(Cl)cc1 | 2.3 µM | 101% |
| CC(C)(C)[C@H](C(=O)Nc1ncc(N2CCOCC2)s1)c1ccc(Cl)cc1 | 1.6 µM | 111% |
| CNC(=O)[C@H](c1ccc(Cl)cc1)C(C)C | 11 µM | 66% |
| COC(=O)c1cnc(NC(=O)[C@H](c2ccc(Cl)cc2)C(C)C)s1 | 2 µM | 98% |
| CC(C)[C@H](C(=O)Nc1ncc(C(N)=O)s1)c1ccc(Cl)cc1 | 71 µM | 59% |

| SMILES | IC50 [1] | Efficacy [2] |
| --- | --- | --- |
| CN(C)c1cnc(NC(=O)[C@H](c2ccc(Cl)cc2)C(C)(C)C)s1 | 1.6 µM | 112% |
| CS(=O)(=O)c1ccc([C@@H](C(=O)Nc2ncc(F)s2)C2CC2)cc1 | > 100 µM | < 30% |
| CC(C)[C@H](C(=O)Nc1ncc(C(F)(F)F)s1)c1ccc(Cl)cc1 | 1.5 µM | 95% |
| C=CC[C@H](C(=O)Nc1nccs1)c1ccc(Cl)cc1 | 1.1 µM | 88% |
| CC(C)[C@H](C(=O)NC1=NCCS1)c1ccc(Cl)cc1 | 2.1 µM | 109% |
| CC(C)[C@H](C(=O)Nc1ncc[nH]1)c1ccc(Cl)cc1 | 20 µM | 55% |
| O=C(Nc1nccs1)[C@@H](CC1CC1)c1ccc(Cl)cc1 | 8.8 µM | 72% |
| CC(C)[C@H](C(=O)Nc1ncc(C#N)s1)c1ccc(Cl)cc1 | 2 µM | 105% |
| CC(C)C(C(=O)Nc1nc(-c2cccnc2)cs1)c1ccc(Cl)cc1 (racemic) | > 100 µM | < 30% |
| CC(C)[C@H](C(=O)Nc1ncns1)c1ccc(Cl)cc1 | 2 µM | 99% |
| CC(C)C(C(=O)O)c1ccc(Cl)cc1 (racemic) | > 100 µM | < 30% |
| CC(C)(C)[C@H](C(=O)Nc1ncc(C#N)s1)c1ccc(Cl)cc1 | 1.5 µM | 106% |
| CC(C)[C@H](C(=O)Nc1ccncc1)c1ccc(Cl)cc1 | 56 µM | 40% |
| CC(C)(C)[C@H](C(=O)Nc1ncc(S(C)(=O)=O)s1)c1ccc(Cl)cc1 | 3.4 µM | 107% |
| CCC[C@H](C(=O)Nc1nccs1)c1ccc(Cl)cc1 | 5.5 µM | 108% |
| CC(C)[C@H](C(=O)Nc1ccn[nH]1)c1ccc(Cl)cc1 | > 100 µM | – |
| CCC(=O)O | – | 100% |
| CC(C)[C@H](C(=O)Nc1cc[nH]n1)c1ccc(Cl)cc1 | – | < 30% |
